In ChEMBL document CHEMBL1156152, “Targeted delivery of paclitaxel to tumor cells: synthesis and in vitro evaluation” (J Med Chem, 2010):
The source made the active and inactive calls. The calls are words filed in the database; no cut-off is given here.

Tests used:
[1] = (§1) Cytotoxicity against paclitaxel-sensitive human KB3-1 cells assessed as decrease in cell viability after 72 hrs by neutral red dye assay; assay type: functional, cell-based; details: KB 3-1, 72 h
In short: (§2)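 KB-3-1 head and neck cancer cells kept in D-MEM/F12 with 10% FBS, penicillin/streptomycin, 2 mM L-glutamine, 37 °C, 5% CO2. Seeded 20,000 cells/well, adhered 24 h, then given varying concentrations in triplicate for 72 h. Viable cells took up neutral red (50 μg/ml, 30 min); dye dissolved in 0.5 N HCl with 35% ethanol, absorbance 570 nm.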

[2] = system: KB 3-1; assay: as §1; assay type: functional, cell-based; in short: as §2
[3] = system: KB-V1; assay: Cytotoxicity against paclitaxel-resistant human KBV1 cells assessed as decrease in cell viability after 72 hrs by neutral red dye assay; assay type: functional, cell-based
In short: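 KB-V1 cells grown in D-MEM/F12 with 10% FBS, penicillin/streptomycin, 2 mM L-glutamine and vinblastine (1 μg/ml), 37 °C, 5% CO2. Plated at 20,000 cells/well, adhered 24 h, treated with graded concentrations in triplicate for 72 h; neutral red (50 μg/ml, 30 min) uptake, dye extracted in acidic ethanol, read at 570 nm.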

[4] = system: HUVEC; assay: Cytotoxicity against TPA-treated HUVEC assessed as decrease in cell viability after 72 hrs by neutral red dye assay; assay type: cell-based; details: human
In short: (§3)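 HUVECs cultured overnight with or without TPA (100 nM phorbol ester) to induce tissue factor, then plated 20,000 cells/well, adhered 24 h, and exposed to graded drug concentrations for 72 h in triplicate. Viability read by neutral red uptake (50 μg/ml, 30 min, 37 °C), PBS washes, dye extracted in 0.5 N HCl/35% ethanol, absorbance at 570 nm.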

[5] = system: HUVEC; assay: Cytotoxicity against HUVEC assessed as decrease in cell viability after 72 hrs by neutral red dye assay; assay type: cell-based; details: human; in short: as §3

Row | Compound | IC50 [1] [nM] | Activity [2] | Activity [3] | Activity [4] | Activity [5]
1 | CC(=O)O[C@H]1C(=O)[C@@]2(C)[C@H]([C@H](OC(=O)c3ccccc3)[C@]3(O)C[C@H](OC(=O)[C@H](OC(=O)CCC(=O)N[C@@H](Cc4ccccc4)C(=O)N[C@@H](Cc4ccccc4)C(=O)N[C@@H](CCCNC(=N)N)C(=O)CCl)[C@@H](NC(=O)c4ccccc4)c4ccccc4)C(C)=C1C3(C)C)[C@]1(OC(C)=O)CO[C@@H]1C[C@@H]2O | 12 | Dose-dependent effect | inactive | Not Active | –
2 | CC(=O)O[C@H]1C(=O)[C@]2(C)[C@@H](OC(=O)CCC(=O)N[C@@H](Cc3ccccc3)C(=O)N[C@@H](Cc3ccccc3)C(=O)N[C@@H](CCCNC(=N)N)C(=O)CCl)C[C@H]3OC[C@@]3(OC(C)=O)[C@H]2[C@H](OC(=O)c2ccccc2)[C@]2(O)C[C@H](OC(=O)[C@H](O)[C@@H](NC(=O)c3ccccc3)c3ccccc3)C(C)=C1C2(C)C | 130 | Dose-dependent effect | inactive | – | –
3 | CC(=O)O[C@H]1C(=O)[C@@]2(C)[C@H]([C@H](OC(=O)c3ccccc3)[C@]3(O)C[C@H](OC(=O)[C@H](O)[C@@H](NC(=O)c4ccccc4)c4ccccc4)C(C)=C1C3(C)C)[C@]1(OC(C)=O)CO[C@@H]1C[C@@H]2O [PACLITAXEL] | 1.2 | – | inactive | Active | Active
